Bioassay records: PubChem BioAssay, several laboratories
CHOP inh: inhibitors of CHOP promoter induction, primary screen, cell-based, unfolded protein response, luciferase reporter; inhibition, % at 10 µM; hit rate 3.8% among 220,000; CHO-K1 CHOP-promoter luciferase, tunicamycin-induced, 15-18 h;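 active = compounds that reduced the stress-induced luciferase reporter signal by more than about 70% of percent inhibition, limit read from the data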
Hep lipid drop: inhibitors of hepatocyte lipid droplet formation, primary screen, imaging, high-throughput imaging, BODIPY stain. AML12 mouse hepatocytes, oleate lipid droplets. inhibition, % at 6.5 µM. hit rate 0.4% among 240,000. AID 1656, 2009;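 active = lipid droplet intensity inhibited by at least 50%, with more than 500 cells counted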
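Material – AML12 mouse liver cells · Also added – oleate loading, 100 µM · Compound dosing – 6.5 µM single-point dosing · Times – overnight treatment with compound plus oleate · Measured by – fluorescence imaging, 20x objective, two fields per well · Read-out – percent inhibition of filter-corrected integrated lipid droplet intensity per well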
TMEM16A act: TMEM16A chloride channel activators or potentiators, primary screen, cell-based, HTS; Anoctamin-1 (Mus musculus), Q8BHY3; HEK293 TMEM16A/YFP-H148Q/I152L, iodide quench fluorescence; stronger effect = lower value; B-score at 10 µM; hit rate 0.3% among 340,000; AID 623877, 2012;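 active = fluorescence-ratio B-score plate-corrected deviation score at least 3 library SD below zero, with starting fluorescence score within 5 deviations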;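 note: channel opened by trigger with iodide after compound preincubation; score built on the fluorescence ratio of max minus min over baseline; more negative score means more quench and so TMEM16A activation or potentiation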
Target sequence (Q8BHY3 whole entry, looked up): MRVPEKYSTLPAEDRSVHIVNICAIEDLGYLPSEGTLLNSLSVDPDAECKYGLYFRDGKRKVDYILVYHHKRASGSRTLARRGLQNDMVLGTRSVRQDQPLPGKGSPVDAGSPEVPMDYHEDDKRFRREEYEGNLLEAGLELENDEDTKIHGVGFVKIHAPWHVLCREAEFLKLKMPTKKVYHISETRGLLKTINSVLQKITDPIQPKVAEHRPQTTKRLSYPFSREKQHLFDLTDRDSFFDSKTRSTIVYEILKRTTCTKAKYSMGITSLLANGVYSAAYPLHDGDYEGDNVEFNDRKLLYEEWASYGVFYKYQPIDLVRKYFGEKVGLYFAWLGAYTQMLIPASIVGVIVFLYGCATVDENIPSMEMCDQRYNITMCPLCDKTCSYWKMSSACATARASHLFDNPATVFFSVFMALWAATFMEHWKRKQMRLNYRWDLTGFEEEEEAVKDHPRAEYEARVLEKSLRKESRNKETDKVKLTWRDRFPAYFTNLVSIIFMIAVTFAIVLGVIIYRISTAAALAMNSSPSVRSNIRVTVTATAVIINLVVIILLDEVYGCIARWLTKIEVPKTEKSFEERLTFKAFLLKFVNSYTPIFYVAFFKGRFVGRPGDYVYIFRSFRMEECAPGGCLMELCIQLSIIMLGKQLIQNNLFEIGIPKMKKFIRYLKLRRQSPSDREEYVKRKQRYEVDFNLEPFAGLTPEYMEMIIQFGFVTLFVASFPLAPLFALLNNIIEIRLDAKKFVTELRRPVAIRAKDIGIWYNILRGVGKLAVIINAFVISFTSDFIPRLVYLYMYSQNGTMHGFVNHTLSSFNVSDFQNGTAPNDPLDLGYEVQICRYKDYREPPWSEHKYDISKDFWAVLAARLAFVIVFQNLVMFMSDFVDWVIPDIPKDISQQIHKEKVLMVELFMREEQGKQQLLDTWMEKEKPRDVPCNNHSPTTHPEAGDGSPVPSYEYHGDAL
TMEM16A inh: TMEM16A chloride channel inhibitors, primary screen, cell-based, HTS; Anoctamin-1 (Mus musculus), Q8BHY3; HEK293 TMEM16A/YFP iodide influx fluorescence, ionomycin; normalized B-score (activity score, 25-100; higher = stronger inhibition) at 10 µM; hit rate 1.2% among 310,000;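 active = ratio plate-corrected score three or more library SD toward inhibition, starting fluorescence score within five deviations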;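 note: score derived from kinetic fluorescence span divided by baseline fluorescence per well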
XBP1 UPR activ: activators of adaptive XBP1 UPR arm, primary screen, cell-based, CHO-XBP1 luciferase reporter, luminescence, uHTS | IRE1-XBP1 UPR activation; percent of tunicamycin response, DMSO as zero | activation, % at 20 µM | hit rate 0.33% among 330,000 | AID 463104, 2010;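 active = versus positive control, 20 µM dose yields 30% or more activation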
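Material: CHO cell line with stable XBP1 luciferase reporter; schedule: 16-18 h cell attachment at 37 °C, then 6 h compound exposure; signal: glow luminescence from Steady-Glo reagent; medium: serum-containing F12 medium, 10% FBS; benchmarks: tunicamycin 10 µg/mL and vehicle-only wells; read-out: percent activation relative to tunicamycin reference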
UPR CHOP act: activators of apoptotic CHOP UPR arm, primary screen, cell-based, CHO-CHOP luciferase reporter, luminescence, uHTS; AID 449763, 2010; activation, % at 10 µM; hit rate 0.34% among 330,000; UPR activation; percent of tunicamycin response over DMSO baseline;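 active = at 10 µM dose, activation of 40% or more, normalized to positive control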
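Dosing – one dose, 10 µM in 0.5% DMSO · System – CHO-CHOP cells, stable luciferase reporter of PERK-eIF2a-CHOP signalling · Input – 500 cells/well · Control set – tunicamycin 10 µg/mL final as positive, DMSO-only wells as negative · Timing – 6 h compound treatment, 37 °C · Measure – % activation vs tunicamycin · Technique – luminescence read with Steady-Glo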
Each line names hits and unclear results; the compound was inactive in the other large screens. Shown are actives, neighbours in structure and some others; about 4.2% of the full set was active somewhere.

CCOC(=O)c1c(NC(=O)Cn2cnc([N+](=O)[O-])n2)sc2c1CCCC2	CHOP inh 75
Cc1cccc(N2C(=O)C(O)=C(C(=O)c3cccs3)C2c2ccc(Cl)cc2)n1 (centres undefined)	none
CC(=O)C1=C(O)C(=O)N(c2ccc(C(=O)O)cc2)C1c1ccccc1 (centres undefined)	TMEM16A act -14
Cc1nc2cc(-c3ccc(Cl)cc3)nn2c(C)c1CCC(=O)NC(C)c1ccc2c(c1)OCCO2 (centres undefined)	CHOP inh 79
CCN(CC)c1nc(C#N)nc(N(CC)CC)n1	CHOP inh 78.8 (no result: TMEM16A inh)
COc1ccc(C(=O)OCC(=O)c2ccc(F)cc2)cc1OC	none (no result: CHOP inh, Hep lipid drop, TMEM16A inh)
O=C1CC(c2ccco2)CC(O)=C1C=Nc1cc(Cl)cc(Cl)c1 (centres undefined)	CHOP inh 84
N#CSC(c1ccccc1)c1nc2ccccc2[nH]c1=O (centres undefined)	none (no result: CHOP inh)
Cc1cc(OCC(F)(F)C(F)(F)C(F)(F)C(F)(F)C(F)(F)C(F)F)nc(N)n1	CHOP inh 91 (no result: Hep lipid drop)
CSc1nc(-c2ccc(F)cc2)cc(=O)[nH]1	none
COc1cc(/C=C/C(=O)c2c(O)ccc3c(C)cc(=O)oc23)ccc1O	none
CCN(c1cccc(C)c1)c1nc2ccsc2c(=O)s1	CHOP inh 73
COc1ccc(-n2cc(-c3ccccc3)c3c(NCCCN4CCOCC4)ncnc32)cc1	none
O=c1c(NCCc2ccccc2)c(-c2ccccc2)c1=O	none (no result: CHOP inh)
COc1cc(/C=N/NC(=S)NC2CC3CC2C2C=CCC32)ccc1O (centres undefined)	TMEM16A inh 100
CC(C)OC(=O)c1c(NC(=O)Cn2cnc([N+](=O)[O-])n2)sc2c1CCCC2	CHOP inh 93
CCCC1S/C(=N/N=C/c2ccco2)NC1=O (centres undefined)	none
COc1ccc(OCC(=O)Nc2cc3c(cc2C(=O)O)OCCCO3)cc1	none (no result: CHOP inh)
O=c1cc(/N=C/c2coc3c(ccc4ccccc43)c2=O)[nH]c(=S)[nH]1	CHOP inh 78.9
Cc1cc(C)nc(SCC(=O)c2ccc(O)c(O)c2)n1	none (no result: CHOP inh)
COC(=O)c1cc(NC(=O)c2ccc(Cn3cc(Cl)cn3)o2)cc(C(=O)OC)c1	none
O=C(CSc1ccc(Cl)cc1)N1CCN(c2ccc([N+](=O)[O-])cc2Cl)CC1	CHOP inh 78 (no result: Hep lipid drop)
CN1C(=O)CSc2ccc(NC(=O)NCc3ccccc3)cc21	none
Cc1nc(NC(=O)CSc2nnc(Cn3nnc4ccccc43)n2C)sc1C	none
COCCNC(=O)c1nn2c(C(F)(F)F)cc(-c3ccccc3)nc2c1Cl	none (no result: CHOP inh)
CCOC(=O)C(C)n1cnc2sc3c(c2c1=O)CCC3 (centres undefined)	none (no result: Hep lipid drop)
Cc1cc(C)c(NC(=O)Cn2nnc(C(=O)NCc3cccs3)c2N)c(C)c1	CHOP inh 85 (no result: Hep lipid drop)
COc1ccc(CCN(C)C/C=C/c2ccccc2[N+](=O)[O-])cc1OC	none (no result: CHOP inh)
Cc1ccc(C(=O)N2CCN=C2SCc2ccc([N+](=O)[O-])cc2)cc1	TMEM16A act -5.8
Cc1ccc(SCC(=O)Nc2cccc(-c3nnc(-c4ccco4)o3)c2)cc1	CHOP inh 71
S=C(Sc1ccc(Cl)cc1)Sc1ccc(Cl)cc1	CHOP inh 106 (no result: TMEM16A act)
COc1ccc(CN(C(=O)/C=C/C(=O)c2ccc(OC)cc2O)C(C(=O)NC2CCCCC2)c2ccncc2)cc1 (centres undefined)	none
Cc1sc2nc(SCC(=O)NCc3ccco3)n(C)c(=O)c2c1C	none (no result: Hep lipid drop)
Cc1cc(C)c(S(=O)(=O)/N=C2/C=C(Sc3ncn[nH]3)C(=O)c3ccccc32)cc1C	CHOP inh 108.7 (no result: XBP1 UPR activ, UPR CHOP act)
CCCCC1=CC2=C(c3ccco3)C(=O)C(C)(OC(=O)c3ccc(OC)cc3)C(=O)C2=CN1Cc1ccc(OC)cc1 (centres undefined)	none (no result: TMEM16A act, TMEM16A inh)
Cc1ccn2c(Nc3ccccc3C)c(-c3ccccn3)nc2c1	CHOP inh 88.2
